The values below come from ChEMBL document CHEMBL5356943, “Development of anti-HBV agents targeting HBV capsid proteins” (RSC Med Chem, 2023).

SMILES strings stand for the structures.

A short description of data set [1]: Ratio of compound EC50 to N-((5-bromopyridin-2-yl)carbamothioyl)-4-chlorobenzamide EC50 for antiviral activity against Hepatitis B virus genotype C infected in chimeric humanized liver mouse model PXB cells assessed as inhibition of HBcrAg level treated with infected cells on day 2 and measured on day 12 to 14 by ELISA. It counts as functional. The settings on record: time 10-12 day. A digest of the protocol:
(§1)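 PXB hepatocytes received serially diluted compound on day 2 and HBV genotype C on day 0. After 20–28 h, cells were washed and compound-containing medium renewed. Supernatant antigen on days 12–14 was measured by ELISA to give EC50 (50% antigen reduction). Each value is expressed as a ratio to the EC50 of the parent lead compound in the same antigen assay.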

The nature of data set [2]: Ratio of compound EC50 to N-((5-bromopyridin-2-yl)carbamothioyl)-4-chlorobenzamide EC50 for antiviral activity against Hepatitis B virus genotype C infected in chimeric humanized liver mouse model PXB cells assessed as inhibition of HBsAg level treated with infected cells on day 2 and measured on day 12 to 14 by ELISA. It counts as functional. The settings on record: time 10-12 day. A digest of the protocol:
as §1

Data set [3] can be described thus: Cytotoxicity against human HepG2 cells assessed as reduction in cell viability incubated for 7 days by MTT assay. It counts as toxicity, cell-based. The settings on record: time 7 day. Summed up: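 HepG2 (human hepatocellular carcinoma) viability by MTT assay, optical density read on a kinetic microplate reader. CC50 is the concentration giving 50% reduction of viability. Mean of at least two independent experiments.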

The nature of data set [4]: Cytotoxicity against human Huh-7 cells assessed as reduction in cell viability by MTT assay. It counts as toxicity, cell-based. Summed up: (§2)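 Each cell line cultured with serially diluted compound, then viability measured by MTT assay on a microplate reader. CC50 is the concentration giving 50% reduction of viability.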
Data set [5] in a line: Cytotoxicity against human Li-7 cells assessed as reduction in cell viability by MTT assay. It counts as toxicity, cell-based. A digest of the protocol: as §2
Data set [6] can be described thus: Cytotoxicity against human HLE cells assessed as reduction in cell viability by MTT assay. It counts as toxicity, cell-based. Summed up:
as §2

Data set [7] can be described thus: Cytotoxicity against human LI90 cells assessed as reduction in cell viability by MTT assay. It counts as toxicity, cell-based. Summed up:
as §2

Data set [8] in a line: Cytotoxicity against human HuCCT-1 cells assessed as reduction in cell viability by MTT assay. It counts as toxicity, cell-based. Summed up:
as §2

Data set [9] in a line: Cytotoxicity against human RBE cells assessed as reduction in cell viability by MTT assay. It counts as toxicity, cell-based. Summed up:
as §2

Data set [10] can be described thus: Cytotoxicity against human SSP-25 cells assessed as reduction in cell viability by MTT assay. It counts as toxicity, cell-based. A digest of the protocol: as §2
A short description of data set [11]: Cytotoxicity against human G415 cells assessed as reduction in cell viability by MTT assay. It counts as toxicity, cell-based. A digest of the protocol:
as §2

Data set [12] deals with Hepatitis B virus. Description: Antiviral activity against Hepatitis B virus genotype C infected in chimeric humanized liver mouse model PXB cells assessed as inhibition of HBcrAg level treated with infected cells on day 2 and measured on day 12 to 14 by ELISA. It counts as functional, organism-based. A digest of the protocol:
(§3)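 Human hepatocytes (PXB cells) from chimeric humanized-liver mice were seeded in 96-well plates, with serially diluted compound in fresh medium added on day 2. HBV genotype C was added on day 0. After 20–28 h, cells were PBS-washed and medium plus compound replenished. Supernatants were harvested on days 12–14, and antigen was quantified by ELISA. EC50 is the concentration giving 50% antigen reduction.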

Data set [13] has as its system Hepatitis B virus. Description: Antiviral activity against Hepatitis B virus genotype C infected in chimeric humanized liver mouse model PXB cells assessed as inhibition of HBsAg level treated with infected cells on day 2 and measured on day 12 to 14 by ELISA. It counts as functional, organism-based. Summed up: as §3

Regarding `O=C(NC(=S)Nc1ccc(Br)cn1)c1ccc(Br)cc1`, the results for the “Ratio EC50” value in [1] and in data set [2] were over 12 and over 4.8, respectively. In addition, the CC50 at 168 h in [3] turned out to be 41.8 µM.
With `O=C(NC(=S)Nc1ccc(C(F)(F)F)cn1)c1ccc(O)cc1`, the entries for the “Ratio EC50” value in [1] and in data set [2] were 0.86 and over 4.8, respectively. In addition, the CC50 at 168 h in data set [3] was 23.7 µM.
For `O=C(NC(=S)Nc1ccc(Br)cn1)c1ccc(C(F)(F)F)cc1`, the entries for the “Ratio EC50” value in data set [1] and in [2] were 1.7 and 0.63, respectively. Also, in data set [3], the half-maximal cytotoxic concentration (CC50) at 168 h is over 100 µM. For the same compound, the half-maximal cytotoxic concentration (CC50) was 92.7 µM in data set [4]; over 100 µM in [5]; over 100 µM in data set [6]; 62.1 µM in data set [7]; over 100 µM in data set [8]; 81.1 µM in data set [9]. For the same compound, the 50% cytotoxic concentration (CC50) in data set [10] is 76.3 µM; in [11], over 100 µM.
For the compound `CC(C)c1ccc(C(=O)NC(=S)Nc2ccc(C(F)(F)F)cn2)cc1`, the results for the “Ratio EC50” value in data set [1] and in data set [2] were over 12 and over 4.8, respectively. For the same compound, the CC50 at 168 h in [3] is 61.9 µM.
As for `O=C(NC(=S)Nc1ccc(Cl)cn1)c1ccc(Cl)cc1`, the “Ratio EC50” value is reported as 7.5 in data set [1] and 6.9 in data set [2]. Further, in data set [3], the CC50 at 168 h turned out to be 66.3 µM.
For `COc1ccc(C(=O)NC(=S)Nc2ccc(C(F)(F)F)cn2)cc1`, the “Ratio EC50” value in data set [1] is recorded as over 12; in [2] it was over 4.8. In [3], the CC50 at 168 h was found to be 75.9 µM.
With `O=C(NC(=S)Nc1cc2ccccc2cn1)c1ccc(Cl)cc1`, the figures for the “Ratio EC50” value in data set [1] and in data set [2] were 2.9 and 31, respectively. Moreover, the CC50 at 168 h in data set [3] is 79.1 µM.
Take `O=C(NC(=S)Nc1ccc(Br)cn1)c1ccc(Cl)cc1`: the concentration giving a half-maximal response (EC50) in the data set on Hepatitis B virus [12] is 0.044 µM; in the data set on Hepatitis B virus [13], 0.69 µM. In data set [3], the CC50 at 168 h was over 100 µM.
Turning to `Cc1ccc(C(=O)NC(=S)Nc2ccc(C(F)(F)F)cn2)cc1`, the “Ratio EC50” value is over 12 in [1] and over 4.8 in data set [2]. Also, the cytotoxic concentration (CC50) at 168 h in [3] was determined as 89.8 µM.
Take `O=C(NC(=S)Nc1cc(-c2ccccc2)c(C(F)(F)F)cn1)c1ccc(Cl)cc1`: the entries for the “Ratio EC50” value in data set [1] and in data set [2] were 22 and 11, respectively. The CC50 at 168 h in [3] is over 100 µM.
For `O=C(NC(=S)Nc1ccc(C(F)(F)F)cn1)c1ccc(Cl)cc1`, the “Ratio EC50” value in [1] is reported as 0.032; in data set [2], 0.005. In addition, the CC50 at 168 h in [3] is over 100 µM. For the same compound, the 50% cytotoxic concentration (CC50) in data set [4], in [5], in data set [6], in [7], in data set [8] and in data set [9] was over 100 µM in each case. Besides, the 50% cytotoxic concentration (CC50) was 61.3 µM in data set [10] and over 100 µM in [11].
`O=C(NC(=S)Nc1ccc(C(F)(F)F)cn1)c1ccc(C(F)(F)F)cc1`: the “Ratio EC50” value is listed as 16 in [1] and over 2.9 in data set [2]. Besides, the CC50 at 168 h in data set [3] was over 100 µM.
With `CC(C)(C)c1ccc(C(=O)NC(=S)Nc2ccc(C(F)(F)F)cn2)cc1`, the “Ratio EC50” value in [1] is on record as over 12; in data set [2], over 4.8. Further, the CC50 at 168 h in data set [3] is over 100 µM.
`O=C(NC(=S)Nc1ccc(C(F)(F)F)cn1)c1ccc(I)cc1`: the “Ratio EC50” value in data set [1] is given as over 12; in [2] it was over 4.8. For the same compound, the half-maximal cytotoxic concentration (CC50) at 168 h in data set [3] was over 100 µM.
In the case of `O=C(NC(=S)Nc1ccc(C(F)(F)F)cn1)c1ccc([N+](=O)[O-])cc1`, the “Ratio EC50” value in data set [1] is 2.7; in data set [2], 0.37. For the same compound, in data set [3], the CC50 at 168 h was over 100 µM.
With `O=C(NC(=S)Nc1ccc(F)cn1)c1ccc(Cl)cc1`, the “Ratio EC50” value was determined as 6.2 in data set [1] and 8.1 in data set [2]. The CC50 at 168 h in [3] is over 100 µM.
With `O=C(NC(=S)Nc1ccc(C(F)(F)F)cn1)c1ccc(Br)cc1`, the entries for the “Ratio EC50” value in [1] and in data set [2] were 3.8 and 2.7, respectively. The CC50 at 168 h in data set [3] is over 100 µM.
Turning to `O=C(NC(=S)Nc1ccc(C(F)(F)F)cn1)c1ccc(F)cc1`, the “Ratio EC50” value in data set [1] was over 12; in data set [2], over 4.8. The cytotoxic concentration (CC50) at 168 h in data set [3] is 42.2 µM.
In the case of `Cc1ccc(NC(=S)NC(=O)c2ccc(Cl)cc2)nc1`, the “Ratio EC50” value in data set [1] worked out at 3.7; in [2] it was 3.8. Moreover, the CC50 at 168 h in data set [3] was determined as 43.8 µM.
For the compound `O=C(NC(=S)Nc1ccc([N+](=O)[O-])cn1)c1ccc(Cl)cc1`, the “Ratio EC50” value in data set [1] is 20; in [2] it was 12. For the same compound, the CC50 at 168 h in data set [3] was over 100 µM.
For `O=C(NC(=S)Nc1ccccn1)c1ccc(Cl)cc1`, the “Ratio EC50” value was 7.6 in data set [1] and 5.5 in [2]. Also, the CC50 at 168 h in data set [3] came out at 26.8 µM.
`C[C@H](Cn1cnc2c(N)ncnc21)OCP(=O)(O)O` [TENOFOVIR ANHYDROUS]: the results for the half-maximal effective concentration (EC50) with Hepatitis B virus [12] and in the data set with Hepatitis B virus [13] were 0.36 µM and over 2 µM, respectively.
